≈ marks a conversion by molar mass, not a printed value.
How the values were obtained:
Assay type in all cases: functional
Escherichia coli [1] = experiment: (§1) Minimum inhibitory concentration of Escherichia coli growth.
Enterococcus faecalis = experiment: Minimum inhibitory concentration of Enterococcus faecalis growth.
Procedure, shortened: (§2)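 Broth-microdilution at 37 °C. Strains and media: E. faecalis ATCC 29212 in Todd-Hewitt, K. pneumoniae ATCC 13883 and P. vulgaris ATCC 8427 in nutrient broth, S. aureus ATCC 25923 in trypticase soy broth. About 1 × 10^7 cells/well, sample in 4% DMSO in water, duplicate. A595 read at 24 h versus a no-compound well. MIC is reported as a range. Ampicillin and tetracycline were controls.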

Proteus vulgaris = experiment: Minimum inhibitory concentration of Proteus vulgaris growth.; procedure, shortened: as §2
Staphylococcus aureus = experiment: Minimum inhibitory concentration of Staphylococcus aureus growth.; procedure, shortened: as §2
Klebsiella pneumoniae = experiment: Minimum inhibitory concentration of Klebsiella pneumoniae growth.; procedure, shortened: as §2
Streptococcus pyogenes [2] = experiment: Minimum inhibitory concentration of Streptococcus pyogenes growth.
Procedure, shortened: (§3)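 Streptococcus pyogenes in Todd-Hewitt broth at 37 °C. The tier II strain is ATCC 49399. Overnight culture at about 1 × 10^7 cells/well, sample in 4% DMSO in water, duplicate. Percent growth versus a no-compound well by A595 at 24 h. MIC is a concentration range: full inhibition at the upper value, growth at the lower. Ampicillin and tetracycline were controls.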

Candida albicans = experiment: Minimum inhibitory concentration of Candida albicans growth.
Procedure, shortened: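 Candida albicans ATCC 10231 in YM broth at 22 °C. Overnight culture added to sample in 4% DMSO in water, about 1 × 10^5 cells/well, 150 μL, duplicate. Growth scored visually at 48 h. MIC is reported as a concentration range: full inhibition at the upper value, viable cells at the lower. Amphotericin B was the positive control.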

Escherichia coli [3] = experiment: as §1; remark: listed apart in the source
Pseudomonas aeruginosa = experiment: Minimum inhibitory concentration of Pseudomonas aeruginosa growth.
Procedure, shortened: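 Pseudomonas aeruginosa ATCC 27853 in nutrient broth at 37 °C. About 1 × 10^7 cells/well, sample in 4% DMSO in water, 150 μL, duplicate. Growth relative to an untreated well was read at A595 after 24 h. MIC is given as a range, complete inhibition at the higher concentration. Ciprofloxacin was the positive control.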

Streptococcus pyogenes [4] = experiment: Minimum inhibitory concentration of Streptococcus pyogenes (wt) growth.; procedure, shortened: as §3
[5] = Streptococcus pyogenes, read-out: MIC
[6] = Escherichia coli, read-out: MIC

SMILES	MIC (Escherichia coli [1]) [µM]	MIC (Enterococcus faecalis) [µM]	MIC (Proteus vulgaris) [µM]	MIC (Staphylococcus aureus) [µM]	MIC (Klebsiella pneumoniae) [µM]	MIC (Streptococcus pyogenes [2]; [5]) [µM]	MIC (Candida albicans; Candida albicans) [µM]	MIC (Escherichia coli [3]; [6]) [µM]	MIC (Pseudomonas aeruginosa) [µM]	MIC (Streptococcus pyogenes [4]) [µM]	MIC (Streptococcus pyogenes [2]) [µM]	MIC (Candida albicans) [µM]	MIC (Escherichia coli [3]) [µM]
COC(=O)c1cccc(CN(CCNCCCO)Cc2cccc(CN(Cc3cccc(C(=O)OC)c3)Cc3cccc(C(=O)OC)c3)n2)c1	25 (≈ 17.1 µg/mL)	> 100	–	25 (≈ 17.1 µg/mL)	–	10 (≈ 6.83 µg/mL)	50 (≈ 34.1 µg/mL)	20 (≈ 13.7 µg/mL)	–	12 (≈ 8.19 µg/mL)	–	–	–
OCCCN(CCN(Cc1ccccc1)Cc1cccc(CN(Cc2ccccc2)Cc2ccccc2)n1)Cc1ccccc1	–	–	–	–	–	25 (≈ 15 µg/mL)	5 (≈ 2.99 µg/mL)	25 (≈ 15 µg/mL)	–	–	–	–	–
COC(=O)c1cccc(CN(Cc2cccc(C(F)(F)F)c2)Cc2cccc(CN(CCNCCCO)Cc3cccc(C)c3)n2)c1	> 100	6 (≈ 3.89 µg/mL)	> 100	12 (≈ 7.79 µg/mL)	> 100	5 (≈ 3.24 µg/mL)	< 12.5	25 (≈ 16.2 µg/mL)	> 100	6 (≈ 3.89 µg/mL)	–	–	–
Cc1cccc(CN(CCNCCCO)Cc2cccc(CN(Cc3cccc(C)c3)Cc3cccc(C)c3)n2)c1	6 (≈ 3.3 µg/mL)	6 (≈ 3.3 µg/mL)	> 100	6 (≈ 3.3 µg/mL)	> 100	5 (≈ 2.75 µg/mL)	12 (≈ 6.61 µg/mL)	5 (≈ 2.75 µg/mL)	> 100	6 (≈ 3.3 µg/mL)	–	–	–
Cc1cccc(CN(CCNCCCO)Cc2cccc(CN(Cc3cccc(C(F)(F)F)c3)Cc3cccc(C(F)(F)F)c3)n2)c1	> 100	6 (≈ 3.95 µg/mL)	> 100	12 (≈ 7.9 µg/mL)	> 100	5 (≈ 3.29 µg/mL)	> 100	25 (≈ 16.5 µg/mL)	> 100	6 (≈ 3.95 µg/mL)	–	–	–
NCc1cccc(CNCCNCCCO)n1	–	–	–	–	–	> 100	> 100	> 100	–	–	–	–	–
OCCCNCCN(Cc1cccc(C(F)(F)F)c1)Cc1cccc(CN(Cc2cccc(F)c2)Cc2cccc(C(F)(F)F)c2)n1	> 100	6 (≈ 3.98 µg/mL)	> 100	12 (≈ 7.95 µg/mL)	> 100	6 (≈ 3.98 µg/mL)	> 100	6 (≈ 3.98 µg/mL)	> 100	6 (≈ 3.98 µg/mL)	–	–	–
OCCCNCCN(Cc1cccc(C(F)(F)F)c1)Cc1cccc(CN(Cc2cccc(C(F)(F)F)c2)Cc2cccc(C(F)(F)F)c2)n1	> 100	> 100	> 100	6 (≈ 4.28 µg/mL)	> 100	5 (≈ 3.56 µg/mL)	> 100	5 (≈ 3.56 µg/mL)	> 100	12 (≈ 8.55 µg/mL)	–	–	–
Cc1cccc(CN(CCNCCCO)Cc2cccc(CN(Cc3ccccc3)Cc3cccc(C(F)(F)F)c3)n2)c1	25 (≈ 14.8 µg/mL)	6 (≈ 3.54 µg/mL)	> 100	6 (≈ 3.54 µg/mL)	12 (≈ 7.09 µg/mL)	5 (≈ 2.95 µg/mL)	< 12.5	5 (≈ 2.95 µg/mL)	> 100	6 (≈ 3.54 µg/mL)	–	–	–

The next lines start with the values.

MIC (Escherichia coli [1]) [µM]	MIC (Enterococcus faecalis) [µM]	MIC (Proteus vulgaris) [µM]	MIC (Staphylococcus aureus) [µM]	MIC (Klebsiella pneumoniae) [µM]	MIC (Streptococcus pyogenes [2]; [5]) [µM]	MIC (Candida albicans; Candida albicans) [µM]	MIC (Escherichia coli [3]; [6]) [µM]	MIC (Pseudomonas aeruginosa) [µM]	MIC (Streptococcus pyogenes [4]) [µM]	MIC (Streptococcus pyogenes [2]) [µM]	MIC (Candida albicans) [µM]	MIC (Escherichia coli [3]) [µM]	SMILES
12 (≈ 6.1 µg/mL)	12 (≈ 6.1 µg/mL)	50 (≈ 25.4 µg/mL)	25 (≈ 12.7 µg/mL)	50 (≈ 25.4 µg/mL)	5 (≈ 2.54 µg/mL)	50 (≈ 25.4 µg/mL)	10 (≈ 5.09 µg/mL)	50 (≈ 25.4 µg/mL)	6 (≈ 3.05 µg/mL)	–	–	–	OCCCNCCN(Cc1ccccc1)Cc1cccc(CN(Cc2ccccc2)Cc2ccccc2)n1
12 (≈ 6.75 µg/mL)	25 (≈ 14.1 µg/mL)	–	12 (≈ 6.75 µg/mL)	–	5 (≈ 2.81 µg/mL)	50 (≈ 28.1 µg/mL)	5 (≈ 2.81 µg/mL)	–	6 (≈ 3.38 µg/mL)	–	–	–	OCCCNCCN(Cc1cccc(F)c1)Cc1cccc(CN(Cc2cccc(F)c2)Cc2cccc(F)c2)n1
> 100	6 (≈ 4.22 µg/mL)	> 100	12 (≈ 8.43 µg/mL)	> 100	3 (≈ 2.11 µg/mL)	> 100	6 (≈ 4.22 µg/mL)	> 100	6 (≈ 4.22 µg/mL)	–	–	–	COC(=O)c1cccc(CN(Cc2cccc(C(F)(F)F)c2)Cc2cccc(CN(CCNCCCO)Cc3cccc(C(F)(F)F)c3)n2)c1
> 100	6 (≈ 4.14 µg/mL)	> 100	6 (≈ 4.14 µg/mL)	> 100	3 (≈ 2.07 µg/mL)	> 100	6 (≈ 4.14 µg/mL)	> 100	6 (≈ 4.14 µg/mL)	5 (≈ 3.45 µg/mL)	> 100	5 (≈ 3.45 µg/mL)	O=[N+]([O-])c1cccc(CN(Cc2cccc(C(F)(F)F)c2)Cc2cccc(CN(CCNCCCO)Cc3cccc(C(F)(F)F)c3)n2)c1
> 100	6 (≈ 3.81 µg/mL)	> 100	6 (≈ 3.81 µg/mL)	> 100	5 (≈ 3.18 µg/mL)	50 (≈ 31.8 µg/mL)	25 (≈ 15.9 µg/mL)	> 100	6 (≈ 3.81 µg/mL)	–	–	–	Cc1cccc(CN(CCNCCCO)Cc2cccc(CN(Cc3cccc([N+](=O)[O-])c3)Cc3cccc(C(F)(F)F)c3)n2)c1
> 100	6 (≈ 3.65 µg/mL)	> 100	6 (≈ 3.65 µg/mL)	25 (≈ 15.2 µg/mL)	5 (≈ 3.04 µg/mL)	< 12.5	5 (≈ 3.04 µg/mL)	> 100	6 (≈ 3.65 µg/mL)	–	–	–	Cc1cccc(CN(CCNCCCO)Cc2cccc(CN(Cc3cccc(F)c3)Cc3cccc(C(F)(F)F)c3)n2)c1
> 100	6 (≈ 3.63 µg/mL)	> 100	6 (≈ 3.63 µg/mL)	12 (≈ 7.26 µg/mL)	5 (≈ 3.02 µg/mL)	< 12.5	25 (≈ 15.1 µg/mL)	> 100	6 (≈ 3.63 µg/mL)	–	–	–	Cc1cccc(CN(CCNCCCO)Cc2cccc(CN(Cc3cccc(C)c3)Cc3cccc(C(F)(F)F)c3)n2)c1
> 100	> 100	> 100	12 (≈ 7.72 µg/mL)	> 100	5 (≈ 3.22 µg/mL)	> 100	10 (≈ 6.44 µg/mL)	> 100	12 (≈ 7.72 µg/mL)	–	–	–	O=[N+]([O-])c1cccc(CN(CCNCCCO)Cc2cccc(CN(Cc3cccc([N+](=O)[O-])c3)Cc3cccc([N+](=O)[O-])c3)n2)c1
> 100	12 (≈ 7.74 µg/mL)	> 100	25 (≈ 16.1 µg/mL)	50 (≈ 32.2 µg/mL)	3 (≈ 1.93 µg/mL)	> 100	3 (≈ 1.93 µg/mL)	> 100	12 (≈ 7.74 µg/mL)	–	–	–	OCCCNCCN(Cc1cccc(C(F)(F)F)c1)Cc1cccc(CN(Cc2ccccc2)Cc2cccc(C(F)(F)F)c2)n1
> 100	6 (≈ 3.95 µg/mL)	> 100	12 (≈ 7.9 µg/mL)	100 (≈ 65.9 µg/mL)	3 (≈ 1.98 µg/mL)	> 100	3 (≈ 1.98 µg/mL)	> 100	6 (≈ 3.95 µg/mL)	–	–	–	Cc1cccc(CN(Cc2cccc(C(F)(F)F)c2)Cc2cccc(CN(CCNCCCO)Cc3cccc(C(F)(F)F)c3)n2)c1

Reference: ChEMBL document CHEMBL1131483, “Discovery of novel pyridinopolyamines with potent antimicrobial activity: deconvolution of mixtures synthesized by solution-phase combinatorial chemistry” (1998)
